Results from different studies.
Protocols differ between the studies behind these lines. pIC50: −log10 of the molar value.

Compound	cell line	read-out	action	method	time	notes	pIC50
NCCC(=O)NCc1ccccc1	DH82	PGE2 release	inhibitor	ELISA	24 h	LPS-stimulated	3.91
C=C(F)C(=O)N1CCN(c2nc(OC[C@@H]3CCCN3C)nc3c2CCN(c2cccc4cccc(Cl)c24)C3)C[C@@H]1CC#N	AGS	cell growth or viability		ATP luminescence		3D culture	< 6.00
COc1cc2c3c(n(CCCN4CCOCC4)c(=O)c2cc1OC)-c1nc2c(cc1C3=O)OCO2	Raji	cell growth or viability		MTS	72 h		6.43
C=CC(=O)N1CCN(c2nc(=O)n(-c3c(C)ccnc3C(C)C)c3nc(-c4c(O)cccc4F)c(F)cc23)[C@@H](C)C1	PC-9	cell growth or viability		ATP luminescence			< 5.00
Nc1n[nH]c2nc(-c3cccc(O)c3)cc(-c3cc4ccccc4nc3N3CCOCC3)c12	NFS-60	cell growth or viability		MTT	72 h		7.19
CC1(C)CCC(CN2CCN(c3ccc(C(=O)NS(=O)(=O)c4ccc(NCC5CCOCC5)c([N+](=O)[O-])c4)c(Oc4cnc5[nH]ccc5c4)c3)CC2)=C(c2ccc(Cl)cc2)C1	DOHH-2	cell growth or viability		ATP luminescence	48 h		7.11
Nc1n[nH]c2nc(-c3cccc(O)c3)cc(-c3cc4cc(Cl)ccc4nc3N3CCOCC3)c12	NFS-60	cell growth or viability		MTT	72 h		6.80
NC(=O)c1ccncc1	DH82	NO release	inhibitor	Griess	24 h	LPS-stimulated	< 3.70
Cc1c(C(=O)O)ccc2c3n(nc12)[C@@H]1[C@H](C3)N(CC2CC2)[C@@]2(C(=O)Nc3cc(Cl)ccc32)[C@H]1c1cccc(Cl)c1F	SK-OV-3	cell growth or viability		ATP luminescence			< 4.30
COc1ccc(-c2cc(-c3cc(OC)ccc3OC)c3c(=O)[nH]c(=O)[nH]c3n2)cc1	HCT-116	cell growth or viability		MTT	48 h		4.93
Cc1nc2cccc(N)c2c(=O)n1C1CCC(=O)NC1=O (stereo not drawn)	NCI-H929	cell growth or viability		CCK-8	96 h		> 6.48
COc1cc2c3c(n(CCCn4ccnc4)c(=O)c2cc1OC)-c1nc2c(cc1C3=O)OCO2	Raji	cell growth or viability		MTS	72 h		6.69
O=C(CCO)NCc1ccccc1	DH82	PGE2 release	inhibitor	ELISA	24 h	LPS-stimulated	4.31
CCOc1nc(-c2cccc(O)c2)cc(-c2cc3cc(Cl)ccc3nc2N2CCOCC2)c1C#N	NFS-60	cell growth or viability		MTT	72 h		6.95
O=C(CCNNC(=O)c1ccncc1)NCc1ccccc1	DH82	NO release	inhibitor	Griess	24 h	LPS-stimulated	< 3.70
COc1ccc(-c2cc(-c3ccccc3Cl)c3c(=O)n(C)c(=O)n(C)c3n2)cc1	HCT-116	cell growth or viability		MTT	48 h		4.85
COCCC(=O)NCc1ccccc1	DH82	PGE2 release	inhibitor	ELISA	24 h	LPS-stimulated	3.90
CCCOc1nc(-c2cccc(O)c2)cc(-c2cc3cc(OC)ccc3nc2N2CCOCC2)c1C#N	NFS-60	cell growth or viability		MTT	72 h		7.19
